Activity calls are given as the source filed them. The calls are words filed in the database; no cut-off is given here. Residues, ends and D or L forms follow the SMILES beside them. *: point of attachment. Benzoyl(4-TriPhPorphyrinyl) = O=C(c1ccc(-c2c3nc(c(-c4ccccc4)c4ccc([nH]4)c(-c4ccccc4)c4nc(c(-c5ccccc5)c5ccc2[nH]5)C=C4)C=C3)cc1)*
Key:
Staphylococcus aureus [1] = assay: Antibacterial activity against methicillin-resistant Staphylococcus aureus ATCC BAA-44 assessed as cell death at 1.5 to 15 uM incubated for 60 mins in dark followed by red light illumination; format: functional, organism-based
Procedure, shortened: (§1)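 Cells incubated with PS in the dark at rt in PBS pH 7.3 (~2 × 10⁷ cells/mL), unbound PS not removed. Red light (600−750 nm) delivered from above at 40 mW/cm², total 36 J/cm². Viability read as cfu after 10-fold serial dilution, duplicate plating on BHI agar, overnight at 37 °C.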

Staphylococcus aureus [2] = assay: Antibacterial activity against methicillin-resistant Staphylococcus aureus ATCC BAA-44 assessed as cell death at 10 uM incubated for 15 to 120 mins in dark followed by red light illumination post compound washout; format: functional, organism-based
Procedure, shortened: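 After dark incubation with PS in PBS at rt, cells pelleted at 10000g for 5 min and washed three times with PBS. Red light (600−750 nm, 40 mW/cm², 36 J/cm²). Surviving cfu counted on BHI agar plated in duplicate.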

Escherichia coli [3] = assay: Antibacterial activity against Escherichia coli ATCC 25922 assessed as cell death after 60 mins in dark followed by red light illumination; format: functional, organism-based
Procedure, shortened: (§2)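 Dark incubation with PS at rt, then illumination either directly or after three PBS washes (10000g, 5 min). Survival by 10-fold serial dilution, duplicate plating on BHI agar, overnight colony count at 37 °C; dark, light-only and peptide-only controls.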

Staphylococcus aureus [4] = assay: Antibacterial activity against methicillin-resistant Staphylococcus aureus ATCC BAA-44 assessed as cell death at 10 uM incubated for 15 to 120 mins in dark followed by red light illumination; format: functional, organism-based; procedure, shortened: as §1
Escherichia coli [5] = assay: Drug uptake in Escherichia coli ATCC 25922 at 5 uM incubated for 60 mins in dark followed by flow cytometry post compound washout; format: ADME, organism-based; conditions: in vivo, 1 h
Procedure, shortened: (§3)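 Bacterial suspensions treated as for photoinactivation (5 μM, 60 min dark incubation at rt, either unwashed or washed three times with PBS) and then analysed for cell-associated red fluorescence by flow cytometry instead of being illuminated.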

Escherichia coli [6] = assay: Antibacterial activity against Escherichia coli ATCC 25922 assessed as cell death after 60 mins in dark followed by blue light illumination; format: functional, organism-based; procedure, shortened: as §2
Staphylococcus aureus [7] = assay: Drug uptake in methicillin-resistant Staphylococcus aureus ATCC BAA-44 at 1.5 uM incubated for 60 mins in dark followed by flow cytometry; format: ADME, organism-based; conditions: in vivo, 1 h
Procedure, shortened: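 Cells treated as for photoinactivation: 60 min dark incubation with PS, unwashed or after three PBS washings. Analysed by flow cytometry for cell-associated red fluorescence instead of being illuminated.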

Staphylococcus aureus [8] = assay: Antibacterial activity against methicillin-resistant Staphylococcus aureus ATCC BAA-44 assessed as cell death at 0.5 uM incubated for 60 mins in dark followed by blue light illumination; format: functional, organism-based
Procedure, shortened: (§4)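 Stationary-phase bacteria grown overnight in BHI at 37 °C, washed twice and resuspended in PBS pH 7.3 at ~2 × 10⁷ cells/mL. Dark incubation with PS at rt, unbound PS left in. Blue light (390−460 nm) at 15.2 mW/cm², 13.5 J/cm². Survivors counted as cfu from serial 10-fold dilutions plated in duplicate on BHI agar, 37 °C overnight. Dark, light-only and untreated controls.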

Staphylococcus aureus [9] = assay: Antibacterial activity against methicillin-resistant Staphylococcus aureus ATCC BAA-44 assessed as cell death at 50 to 500 nM incubated for 60 mins in dark followed by blue light illumination post compound washout; format: functional, organism-based
Procedure, shortened: (§5)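 Overnight BHI-grown stationary-phase bacteria in PBS pH 7.3 at ~2 × 10⁷ cells/mL, dark-incubated with PS at rt. Then centrifuged at 10000g for 5 min and washed three times in PBS before blue light (390−460 nm, 15.2 mW/cm², 13.5 J/cm²). Survival measured as cfu from serial dilutions plated in duplicate on BHI agar.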

Staphylococcus aureus [10] = assay: Antibacterial activity against methicillin-resistant Staphylococcus aureus ATCC BAA-44 assessed as cell death at 50 to 500 nM incubated for 60 mins in dark followed by blue light illumination; format: functional, organism-based; procedure, shortened: as §4
Staphylococcus aureus [11] = assay: Antibacterial activity against methicillin-resistant Staphylococcus aureus ATCC BAA-44 assessed as cell death at 10 nM incubated for 15 to 120 mins in dark followed by blue light illumination; format: functional, organism-based; procedure, shortened: as §4
Escherichia coli [12] = assay: Drug uptake in Escherichia coli ATCC 25922 at 5 uM incubated for 60 mins in dark followed by flow cytometry; format: ADME, organism-based; conditions: in vivo, 1 h; procedure, shortened: as §3
Staphylococcus aureus [13] = assay: Antibacterial activity against methicillin-resistant Staphylococcus aureus ATCC BAA-44 assessed as cell death at 10 nM incubated for 15 to 120 mins in dark followed by blue light illumination post compound washout; format: functional, organism-based; procedure, shortened: as §5
Escherichia coli [14] = assay: Antibacterial activity against Escherichia coli ATCC 25922 assessed as cell death at 10 uM incubated for 15 to 120 mins in dark followed by blue light illumination; format: functional, organism-based; procedure, shortened: as §2
Escherichia coli [15] = assay: Antibacterial activity against Escherichia coli ATCC 25922 assessed as cell death at 10 uM incubated for 15 to 120 mins in dark followed by blue light illumination post compound washout; format: functional, organism-based; procedure, shortened: as §2
Escherichia coli [16] = assay: Antibacterial activity against Escherichia coli ATCC 25922 assessed as cell death at 15 uM incubated for 60 mins in dark followed by blue light illumination relative to control; format: functional; procedure, shortened: as §4
Staphylococcus aureus [17] = assay: Antibacterial activity against methicillin-resistant Staphylococcus aureus ATCC BAA-44 assessed as cell death at 0.5 uM incubated for 60 mins in dark followed by blue light illumination post compound washout; format: functional, organism-based; procedure, shortened: as §5
Escherichia coli [18] = assay: Antibacterial activity against Escherichia coli ATCC 25922 assessed as cell death at 10 uM incubated for 60 mins in dark followed by blue light illumination post compound washout; format: functional, organism-based; procedure, shortened: as §2
Staphylococcus aureus [19] = assay: Antibacterial activity against methicillin-resistant Staphylococcus aureus ATCC BAA-44 assessed as cell death at 0.5 uM incubated for 15 to 120 mins in dark followed by blue light illumination post compound washout; format: functional, organism-based; procedure, shortened: as §5
Escherichia coli [20] = assay: Antibacterial activity against Escherichia coli ATCC 25922 assessed as cell death at 1.5 to 15 uM incubated for 60 mins in dark followed by blue light illumination post compound washout; format: functional, organism-based; procedure, shortened: as §2
Staphylococcus aureus [21] = assay: Antibacterial activity against methicillin-resistant Staphylococcus aureus ATCC BAA-44 assessed as cell death at 0.5 uM incubated for 15 to 120 mins in dark followed by blue light illumination; format: functional, organism-based; procedure, shortened: as §4
Staphylococcus aureus [22] = assay: Antibacterial activity against methicillin-resistant Staphylococcus aureus ATCC BAA-44 assessed as log reduction in cell survival at 0.5 uM incubated for 60 mins in dark followed by blue light illumination; format: functional; procedure, shortened: as §4
Escherichia coli [23] = assay: Antibacterial activity against Escherichia coli ATCC 25922 assessed as log reduction at 10 uM incubated for 60 mins in dark followed by blue light illumination post compound washout relative to control; format: functional, organism-based; procedure, shortened: as §5
Escherichia coli [24] = assay: Antibacterial activity against Escherichia coli ATCC 25922 assessed as cell death at 5 uM incubated for 15 to 120 mins in dark followed by blue light illumination; format: functional, organism-based; procedure, shortened: as §4
Escherichia coli [25] = assay: Antibacterial activity against Escherichia coli ATCC 25922 assessed as cell death at 5 to 10 uM incubated for 60 mins in dark followed by blue light illumination; format: functional, organism-based; procedure, shortened: as §4
Escherichia coli [26] = assay: Antibacterial activity against Escherichia coli ATCC 25922 assessed as cell death at 5 uM incubated for 15 to 120 mins in dark followed by blue light illumination post compound washout; format: functional, organism-based; procedure, shortened: as §5

| Structure (SMILES) | Activity (Escherichia coli [6]) | Drug uptake (Staphylococcus aureus [7]) | Activity (Staphylococcus aureus [8]) | Activity (Staphylococcus aureus [9]) | Activity (Staphylococcus aureus [10]) | Drug uptake (Escherichia coli [12]) | Activity (Escherichia coli [14]) | Activity (Escherichia coli [15]) | fold change (FC) (Escherichia coli [16]) | Activity (Staphylococcus aureus [17]) | Activity (Staphylococcus aureus [19]) | Activity (Escherichia coli [20]) | Activity (Staphylococcus aureus [21]) | FC (Staphylococcus aureus [22]) | other results |
| --- | --- | --- | --- | --- | --- | --- | --- | --- | --- | --- | --- | --- | --- | --- | --- |
| COC(=O)CCCC(=O)Nc1cc2[nH]c(cc2-c2ccccc2)c2nc(ccc3[nH]c(cc3-c3ccccc3)c3nc1C(c1ccccc1)=C3)C(c1ccccc1)=C2 | – | – | – | – | – | – | – | – | – | – | – | – | – | – | Activity (Staphylococcus aureus [1]): Active; Activity (Staphylococcus aureus [2]): Active; Activity (Escherichia coli [3]): inactive; Activity (Staphylococcus aureus [4]): Active |
| O=C(O)c1ccc(-c2c3nc(c(-c4ccccc4)c4ccc([nH]4)c(-c4ccccc4)c4nc(c(-c5ccccc5)c5ccc2[nH]5)C=C4)C=C3)cc1 | inactive | Active | Active | Active | Active | Not Active | – | – | – | – | – | – | – | – | Drug uptake (Escherichia coli [5]): Not Active; Activity (Staphylococcus aureus [11]): Active; Activity (Staphylococcus aureus [13]): Active |
| CC[C@H](C)[C@H](NC(=O)[C@H](Cc1ccc(O)cc1)NC(=O)[C@@H](NC(=O)[C@@H]1CCCN1C(=O)[C@H](CCCNC(=N)N)NC(=O)[C@H](CC(N)=O)NC(=O)[C@H](CC(N)=O)NC(=O)CNC(=O)c1ccc(-c2c3nc(c(-c4ccccc4)c4ccc([nH]4)c(-c4ccccc4)c4nc(c(-c5ccccc5)c5ccc2[nH]5)C=C4)C=C3)cc1)C(C)C)C(=O)N1CCC[C@H]1C(=O)N[C@@H](CCC(N)=O)C(=O)N1CCC[C@H]1C(=O)N[C@@H](CCCNC(=N)N)C(=O)N1CCC[C@H]1C(=O)N1CCC[C@H]1C(=O)N[C@@H](Cc1cnc[nH]1)C(=O)N1CCC[C@H]1C(=O)N[C@@H](CCCNC(=N)N)C(=O)N[C@@H](CC(C)C)C(=O)O ({Benzoyl(4-TriPhPorphyrinyl)}-GNNRPVYIPQPRPPHPRL-OH) | Dose-dependent effect | Active | – | – | – | Active | Active | Active | 4 | Active | Active | Active | Active | 3 | Activity (Escherichia coli [18]): Active |
| C[n+]1ccc(-c2c3nc(c(-c4cc[n+](C)cc4)c4ccc([nH]4)c(-c4ccc(C(=O)O)cc4)c4ccc([nH]4)c(-c4cc[n+](C)cc4)c4nc2C=C4)C=C3)cc1 | Dose-dependent effect | Not Active | Active | inactive | Active | Not Active | – | – | – | – | Active | Active | Active | – | Activity (Escherichia coli [23]): inactive; Activity (Escherichia coli [24]): Active; Activity (Escherichia coli [25]): Active; Activity (Escherichia coli [26]): Active |
| CC(C)C[C@H](NC(=O)[C@H](CCCNC(=N)N)NC(=O)[C@@H]1CCCN1C(=O)[C@H](Cc1cnc[nH]1)NC(=O)[C@@H]1CCCN1C(=O)[C@@H]1CCCN1C(=O)[C@H](CCCNC(=N)N)NC(=O)[C@@H]1CCCN1C(=O)CNC(=O)c1ccc(-c2c3nc(c(-c4ccccc4)c4ccc([nH]4)c(-c4ccccc4)c4nc(c(-c5ccccc5)c5ccc2[nH]5)C=C4)C=C3)cc1)C(=O)O ({Benzoyl(4-TriPhPorphyrinyl)}-GPRPPHPRL-OH) | Dose-dependent effect | Active | – | – | – | Active | Active | Active | 4 | Active | Active | Active | Active | 3 | – |

— ChEMBL document CHEMBL2321660, “Synthesis, characterization, and photoinduced antibacterial activity of porphyrin-type photosensitizers conjugated to the antimicrobial peptide apidaecin 1b” (J Med Chem, 2013)
